High-throughput results: PubChem, Johns Hopkins Ion Channel Center
MrgX1 antag – antagonists of human MrgX1 receptor, primary screen, HEK293 cells, Fluo-4 calcium flux; AID 588676, 2011; B-score at 10 µM; BAM8-22 antagonism; hits give low values; 1.3% of 310,000 active; Mas-related G-protein coupled receptor member X1 (Homo sapiens), Q96LB2;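 active = calcium-response B-score plate-corrected more than 3 library SD below zero, starting fluorescence within 5 deviations, no agonist response on first addition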;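 also: peak minus trough fluorescence over baseline after final BAM8-22 challenge near maximal dose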
Target sequence (Q96LB2 whole entry, looked up): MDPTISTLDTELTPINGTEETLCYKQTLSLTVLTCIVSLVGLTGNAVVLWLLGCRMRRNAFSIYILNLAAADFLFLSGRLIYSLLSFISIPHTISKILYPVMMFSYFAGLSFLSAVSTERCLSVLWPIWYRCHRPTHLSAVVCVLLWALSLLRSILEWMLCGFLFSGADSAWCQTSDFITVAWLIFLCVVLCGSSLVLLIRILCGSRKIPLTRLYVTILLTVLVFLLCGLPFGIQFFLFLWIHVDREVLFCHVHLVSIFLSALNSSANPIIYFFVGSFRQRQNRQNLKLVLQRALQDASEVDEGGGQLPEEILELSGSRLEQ
RGS4 block – RGS4 inhibitors, primary screen, cell-based, HEK293 M3R inducible RGS4, calcium flux | Regulator of G-protein signaling 4 (Homo sapiens), P49798 | Fluo-4 calcium flux; hits give high values; triggered by carbachol at its EC20 | B-score at 10 µM | 0.45% of 310,000 active;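 active = B-score, a plate-corrected calcium signal, over three deviations above library mean, with baseline fluorescence within five deviations of library mean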;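 also: RGS4 expression induced by doxycycline in cells with stable M3 receptor; B-score is computed from the integrated fluorescence ratio over baseline after carbachol; higher B-score means a larger calcium signal and so more RGS4 inhibition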
Target sequence (P49798 whole entry, looked up): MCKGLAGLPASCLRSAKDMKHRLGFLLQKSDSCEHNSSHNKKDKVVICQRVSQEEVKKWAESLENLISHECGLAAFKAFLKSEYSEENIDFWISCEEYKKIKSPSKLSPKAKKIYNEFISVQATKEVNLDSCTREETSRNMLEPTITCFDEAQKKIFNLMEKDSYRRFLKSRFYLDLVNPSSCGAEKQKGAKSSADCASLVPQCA
RGS4 pot – RGS4 potentiators or activators, primary screen, cell-based, HEK293 M3R inducible RGS4, calcium flux | 0.92% of 310,000 active | B-score at 10 µM | carbachol calcium flux Fluo4; hits give low values | AID 463111, 2010;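 active = B-score of the integrated calcium signal more than 4 SD below the library mean, with starting fluorescence not abnormally high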;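 also: negative B-score means reduced calcium response which marks RGS4 activation or potentiation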
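System – HEK293 FlpIn-TREx cells, stable M3R, doxycycline-inducible RGS4 · Reagent – ECmax carbachol challenge · Times – compound preincubation 20 min at room temperature before agonist · Technique – Fluo4 fluorescence kinetic imaging of calcium · Measure – B score of integrated Fluo4 ratio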
MrgX1 agonist – agonists of human MrgX1 receptor, primary screen, HEK293 cells, Fluo-4 calcium flux. Mas-related G-protein coupled receptor member X1 (Homo sapiens), Q96LB2. Fluo-4 calcium fluorescence, agonist mode; hits give high values. B-score at 10 µM. 0.44% of 310,000 active;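 active = calcium response B-score plate-corrected fluorescence ratio at least 3 library SD, with starting fluorescence B-score inside 5 SD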
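Assay system: stable human MrgX1 HEK293 cell line. Quantity: 15,000 cells per well. Schedule: cells plated overnight, dye loaded 0.5 h 37 °C, 0.5 h room temperature. Detection: Fluo-4 NW calcium-flux fluorescence, kinetic read. Read-out basis: peak-minus-minimum fluorescence over baseline, converted to B scores. Control set: positive and negative control wells on each plate.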
MrgX1 allo act – positive allosteric modulators of MrgX1, primary screen, HEK293 cells, Fluo-4 calcium flux. FDSS; hits give high values. AID 588675, 2011. B-score at 10 µM. 0.63% of 310,000 active;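 active = plate-corrected calcium response at least 3 library SD above typical, normal starting fluorescence, not activating the receptor alone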;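 also: compound read alongside a low EC10 to EC30 dose of BAM8-22 agonist; peak minus trough fluorescence over baseline measured at the second addition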
RGS4 activ val – reduced carbachol calcium response, RGS4-induced M3R cells, confirmation, RGS4 activator project, cell-based, HEK293 M3R/RGS4 inducible, calcium flux, duplicate. 89% of 1,100 active. AID 602282, 2012. inhibition, % at 10 µM. carbachol calcium flux Fluo4. shares compounds with RGS4 pot;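 active = inhibition above 3 SD of the buffer control wells, cut at about 41% in these data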;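 also: signal is the integrated peak-minus-minimum Fluo4 fluorescence over baseline ratio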
M3R Ca counter – RGS4 activator counter-screen hit in non-induced cells | 82% of 1,100 active | shares compounds with RGS4 pot | inhibition, % at 10 µM | HEK293 M3R non-induced RGS4, Fluo4 calcium flux; after carbachol challenge at its EC90;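 active = inhibition exceeding 3 SD of buffer-only control wells, cut at about 26% in these data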;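 also: percent drop in integrated peak-minus-baseline over baseline Fluo4 ratio after carbachol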
Each line names hits and unclear results; the compound was inactive in the other large screens (follow-up assays come after a bar, where shown). A selection: hits, their analogues and other compounds. The true share with any hit is near 3.5%.

O=C(Nc1cccc(F)c1)C1CCCN(S(=O)(=O)c2ccc(-n3cnnn3)cc2)C1 (configuration not stated)	none
CCN(CC)CC(=O)N1c2ccccc2Sc2ccccc21	RGS4 pot -8.5 | RGS4 activ val 93 | M3R Ca counter 81
Nc1ccc(-c2nc3ccc([N+](=O)[O-])cc3[nH]2)cc1	none
CCC(C)c1ccccc1NC(=O)CN1CCN(C/C=C/c2ccccc2)CC1 (configuration not stated)	RGS4 pot -10 | RGS4 activ val 76 | M3R Ca counter 84
CCOC(=O)c1c(NC(=O)c2cccc(N3C(=O)CCC3=O)c2)sc2c1CCN(CC)C2	RGS4 pot -9.8 | RGS4 activ val 90 | M3R Ca counter 44
O=C(O)CN1C(=O)/C(=C/c2cccc(Cl)c2)Oc2ccccc21	none
CCNc1nc(NC(C)(C)C)nc(N2CCCCC2)n1	RGS4 pot -7.9 | RGS4 activ val 94 | M3R Ca counter 93
O=C(c1ccc(C(=O)N2CCCc3ccccc32)s1)N1CCCc2ccccc21	none
CS(=O)(=O)c1ccc(Cl)c(NC(=O)CN2C(=O)C3CCCCC3C2=O)c1 (configuration not stated)	none
O=C(NCC1CCN(c2ccc(S(=O)(=O)N3CCOCC3)cc2)CC1)c1cccc(Cl)c1	RGS4 pot -8.1 | RGS4 activ val 90 | M3R Ca counter 92
OCCC1CN(Cc2cnc(N3CCCC3)s2)CCN1C1CCCC1 (configuration not stated)	RGS4 pot -7.9 | RGS4 activ val 70 | M3R Ca counter 27
C=CCOn1c(=O)c(-c2ccc(OC)c(OC)c2)[n+]([O-])c2ccccc21	none
O=C(Nc1ccc(O)cc1)c1cc2ccccc2c(=O)s1	none
CCOc1ccccc1N1CCN(Cc2c(C)n(C)n(-c3ccccc3)c2=O)CC1	none
COC(=O)C(Nc1ccccc1Cl)(c1cc(C)c(O)c(C)c1)C(F)(F)F (configuration not stated)	RGS4 pot -9.6 | RGS4 activ val 93 | M3R Ca counter 97
CC1=C(C)CC(C(=O)Nc2ccc(C(=O)N3CCOCC3)cc2)C(C(=O)O)C1 (configuration not stated)	none
Cn1nnnc1SCC(=O)NC(=O)c1cccc([N+](=O)[O-])c1	none
COCCn1c(SCc2cccc([N+](=O)[O-])c2)nc2ccccc2c1=O	none
CCOC(=O)C1CCCN(CCC(=O)Nc2cccc(Cl)c2C)C1 (configuration not stated)	none
O=C(NCCc1ccc(F)cc1)c1cccc(NC(=O)c2ccccc2)c1	RGS4 pot -7.7 | RGS4 activ val 56 | M3R Ca counter inactive
O=C1CC(C(=O)N2CCc3ccccc32)CN1c1ccc(F)cc1 (configuration not stated)	none
Cc1ccc2c(c1)nnn2C1CCN(S(=O)(=O)c2ccc(C(=O)NC3CCCC3)cc2)CC1	none
CC(=O)N1c2ccccc2C(C)CC12CCCCC2 (configuration not stated)	RGS4 pot -7.8 | RGS4 activ val 86 | M3R Ca counter 37
Cc1cc(Cn2ccnc2)c(C)c([N+](=O)[O-])c1Cn1ccnc1	none
CC(C)(C)CC(C)(C)NCC(O)COc1ccc2c(c1)CCC2 (configuration not stated)	RGS4 pot -10 | RGS4 activ val 92 | M3R Ca counter 55
COc1ccc(-c2c(-c3ccc(OCC(=O)NN)cc3O)n[nH]c2C)cc1OC	none
O=[N+]([O-])c1c(NCCCO)cc(Sc2ccc(Cl)cc2)c2nonc12	none
COc1cc(/C=N/NC(=O)c2ccc(F)cc2)ccc1OC(=O)c1ccco1	none
CCC(C)NC(=O)CN(c1cc(Cl)cc(Cl)c1)S(C)(=O)=O (configuration not stated)	none
COc1cc(CN2CCN(C(c3ccccc3)c3ccccc3)CC2)cc(OC)c1OC	RGS4 pot -8.9 | RGS4 activ val 86 | M3R Ca counter 30
CCOC(=O)N1CCN(C(=O)c2c[nH]c3ccc(S(=O)(=O)N(C)c4ccccc4C)cc3c2=O)CC1	none
CCCCN(CCCC)S(=O)(=O)c1ccc(NC(=O)c2ccc([N+](=O)[O-])cc2Cl)cc1	RGS4 pot -11 | RGS4 activ val 86 | M3R Ca counter 60
CC1(C(=O)O)CCC(C(=O)NNC(=O)c2ccccc2O)C1(C)C (configuration not stated)	none
O=C(Nc1nnc(CCc2ccccc2)s1)c1ccccc1F	none
O=C(NCCc1ccccc1)C(=O)NCC1CCCN1S(=O)(=O)c1ccccc1 (configuration not stated)	RGS4 pot -9.6 | RGS4 activ val 68 | M3R Ca counter 26
CN(C)CCOC(C)(c1ccccc1)c1ccccn1 (configuration not stated)	none
O=C1C(NS(=O)(=O)c2cccs2)=C(N2CCN(Cc3ccccc3)CC2)C(=O)c2ccccc21	RGS4 pot -8.1 | RGS4 activ val 63 | M3R Ca counter inactive
CSc1nc(Cl)cc(N2CCOCC2)n1	none
O=C(OC1C2CCC1C1CN(CCc3ccccc3)CC12)c1ccccc1 (configuration not stated)	none
CCOc1ccc2[nH]c3c(N4CCc5ccccc5C4)ncnc3c2c1	RGS4 pot -8.5 | RGS4 activ val 94 | M3R Ca counter 72
Cc1cc(NC(=O)CSc2cn(CCNC(=O)c3ccc(F)cc3)c3ccccc23)no1	RGS4 pot -7.7 | RGS4 activ val 69 | M3R Ca counter 33
COc1ccc(CCNC(=O)Cn2nnc(C(=O)Nc3cc(C)ccc3C)c2N)cc1OC	none
O=C(COC(=O)CCc1ccc(S(=O)(=O)N2CCOCC2)cc1)NCc1ccccc1Cl	none
O=C(NC1CCCCC1)C(c1ccccc1)N1CCCC1 (configuration not stated)	RGS4 pot -8.8 | RGS4 activ val 94 | M3R Ca counter 64
COc1cccc(-c2ccc(NC(=O)C3CCCN(Cc4cnn(C(C)C)c4)C3)cc2)c1 (configuration not stated)	RGS4 pot -11 | RGS4 activ val 92 | M3R Ca counter 79
CCc1ccc2c(c1)Sc1ccccc1CC2N1CCN(C)CC1 (configuration not stated)	RGS4 pot -8.9 | RGS4 activ val 92 | M3R Ca counter 90
CCCN1CCC(=O)N([C@H](CN=[N+]=[N-])Cc2ccccc2)CC1	none
Cc1cccc(C)c1NC(=O)Cn1nc(-c2ccc(Cl)s2)ccc1=O	none
C/C=C1\COC(C(=O)NCc2ccccc2)(C(F)(F)F)C=C1C=C(C)C (configuration not stated)	RGS4 pot -7.8 | RGS4 activ val 92 | M3R Ca counter 93
CC(C(=O)NCC1(c2ccccc2)CCCC1)N1CCOCC1 (configuration not stated)	none
CC1CCC(=C(C#N)C(=O)Nc2cccc(Cl)c2)CC1 (configuration not stated)	none
